Reference: PMC3557599 (Toxicology and applied pharmacology, 2012)
Read-outs that look alike come from different tables or passages of the source.

What was measured:
[1] = Reaction with GSH in the presence of filtered rat liver cytosol; assay type: in vitro ADME; settings: for Half-life +GSH + Cytosol: 0.459 mM compound, 1.53 mM GSH, filtered rat liver cytosol 2 mg/mL, 37°C; for reduction of half-life in the presence of liver cytosol: +GSH + cytosol vs +GSH alone
Procedure, shortened: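 Rat liver cytosol came from male Sprague-Dawley rats (180–225 g). It was filtered three times through centrifugal filters with pH 7.4 phosphate buffer to strip GSH and small molecules, and protein was measured by Lowry. Test compound (0.459 mM), GSH (1.53 mM) and cytosol (2 mg/mL) were incubated at 37°C. Aliquots were taken every 2.5 or 5 min, TFA-acidified, and run on C18 HPLC with UV detection. Diastereomer half-lives came from first-order kinetics.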

male Sprague-Dawley rats = assay type: in vivo, rat; settings: 230 µmol/kg b.w. i.p.; for BUN levels compared to control (saline-treated) rats / AST and ALT levels: 24 h after dosing; for urine volume: saline-treated rats 0.20 ± 0.04 dL; for AST and ALT levels: vs saline-treated rats; for Urine protein/creatinine ratio: vs saline; for nephrotoxicity based on the biochemical endpoints assayed: equimolar comparison
kidneys of male rats = test: Kidney histopathology, grading of tubular necrosis in inner and outer zone; assay type: in vivo, rat; settings: 230 µmol/kg b.w. i.p., 24 h post treatment
[2] = Reactivity toward GSH in phosphate buffer pH 7.4 at 37°C; assay type: physicochemical
Procedure, shortened: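 Test compound (0.459 mM) and GSH (1.53 mM) were incubated in 0.1 M KH2PO4/0.1 M KCl/5 mM Na2EDTA, pH 7.4, in a shaking bath at 37°C. Aliquots were taken every 5–10 min for up to 60 min and TFA-acidified. Analysis was C18 HPLC with an acetonitrile/0.1% TFA gradient, reading UV 220 nm for sulfoxide loss and 260 nm for products. Diastereomer half-lives came from first-order kinetics. Conjugates (3 mM compound, 10 mM GSH, 1 h) were isolated and identified by positive-ESI LC/MS-TOF.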

rats = settings: 230 µmol/kg b.w. ref Lash et al., 1994; cited from earlier work
[3] = test system: isolated rat renal proximal tubule cells; settings: cited from earlier work
[4] = ref Commandeur et al., 1991; cited from earlier work

| Compound | Half-life +GSH + Cytosol [1] [min] | reduction of half-life in the presence of liver cytosol [1] [fold] | BUN levels compared to control (saline-treated) rats (male Sprague-Dawley rats) | kidney region primarily affected by lesions (kidneys of male rats) | reaction with GSH (formation of glutathione conjugates) [2] | further results |
| --- | --- | --- | --- | --- | --- | --- |
| S-(1,2-dichlorovinyl)-L-cysteine sulfoxide [DCVCS II, reference compound] | 3.1 | 2 |  |  |  |  |
| S-(1,2-dichlorovinyl)-L-cysteine sulfoxide [DCVCS, reference compound] |  |  | 7 fold | outer cortical proximal tubules (S1–S2 segments) | the corresponding glutathione conjugates were detected | anuric rats (male Sprague-Dawley rats; 24 h): two out of the four; Glucose excretion (male Sprague-Dawley rats; 24 h urine, rats anuric or producing little urine): not different than saline-treated rats; urine volume (male Sprague-Dawley rats; 24 h urine): 0.05 ± 0.07 dL |
| N[C@@H](CSC(Cl)=CCl)C(=O)O [DCVC, S-(1,2-dichlorovinyl)-L-cysteine] |  |  |  |  |  | kidney histopathology (rats): scattered, patchy foci of tubular necrosis |
| CC(=O)N[C@@H](C[S+]([O-])C(Cl)=CCl)C(=O)O (single isomer, unassigned) [NA-DCVCS II, N-acetyl-S-(1,2-dichlorovinyl)-L-cysteine sulfoxide] | 2.3 | 10 |  |  |  |  |
| CC(=O)N[C@@H](C[S+]([O-])C(Cl)=CCl)C(=O)O (stereo partly drawn) [NA-DCVCS, N-acetyl-S-(1,2-dichlorovinyl)-L-cysteine sulfoxide] |  |  | approximately 3 fold | cortico-medullary proximal tubules (S2–S3 segments) | the corresponding glutathione conjugates were detected | Urinary excretion of glucose over 24 h compared to saline-treated rats (male Sprague-Dawley rats): 89 fold; AST and ALT levels (male Sprague-Dawley rats): not different from saline-treated rats; Urine protein/creatinine ratio (male Sprague-Dawley rats; 24 h urine): elevated; nephrotoxicity based on the biochemical endpoints assayed (male Sprague-Dawley rats): less nephrotoxic than DCVCS; cytotoxicity ([3]; isolated rat renal proximal tubule cells ref Werner et al., 1996): more cytotoxic than NA-DCVC |
| S-(1,2-dichlorovinyl)-L-cysteine sulfoxide [DCVCS I, reference compound] | 1.4 | 10 |  |  |  |  |
| CC(=O)N[C@@H](CSC(Cl)=CCl)C(=O)O [NA-DCVC, N-Acetyl-S-(1,2-dichlorovinyl)-L-cysteine] |  |  | approximately 3 fold | cortico-medullary proximal tubules (S2–S3 segments) | not reactive with GSH | Urinary excretion of glucose over 24 h compared to saline-treated rats (male Sprague-Dawley rats): 113 fold; AST and ALT levels (male Sprague-Dawley rats): not different from saline-treated rats; Urine protein/creatinine ratio (male Sprague-Dawley rats; 24 h urine): elevated; urine volume (male Sprague-Dawley rats; 24 h urine): 0.32 ± 0.11 dL; nephrotoxicity based on the biochemical endpoints assayed (male Sprague-Dawley rats): less nephrotoxic than DCVCS; mutagenicity in the Ames test [4]: strong mutagen; cytotoxicity ([3]; isolated rat proximal tubule cells ref Commandeur et al., 1991): less cytotoxic then DCVC |
| CC(=O)N[C@@H](C[S+]([O-])C(Cl)=CCl)C(=O)O (single isomer, unassigned) [NA-DCVCS I, N-acetyl-S-(1,2-dichlorovinyl)-L-cysteine sulfoxide] | 5.4 | 2 |  |  |  |  |
